Compound activity from PubChem.
DENV2 CPE rescue: protects cells from dengue virus 2 cytopathic effect | DENV2-infected cells, cytopathic effect rescue, plate reader | CPE inhibition, % at 9.99 µM | hit rate 1.7% among 350,000 | AID 651640; in the data active means CPE inhibition above about 20%, passing the limit was not always enough; inconclusive means no clear call, values can overlap the other calls; tested in BHK-21 cells;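 further: 0% = median of neutral control wells and 100% = median of positive control wells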
XiGFP reactiv: reactivates the inactive X chromosome in mouse fibroblasts. XiGFP mouse fibroblasts, % GFP-positive cells imaging, 3 d; cells co-treated with 5-aza-dC sensitizer; scaled so ellipticine positive control = 100%. activation, % at 7.58 µM. hit rate 0.055% among 360,000;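 active means mean normalized replicate activation at least 10% and every replicate at or above 10%; inconclusive means only one of the two criteria met; inactive means mean below 10% and not all replicates reach 10%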;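 further: 0% = median of on-plate neutral control wells and 100% = ellipticine 6 µM median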
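System: XiGFP fibroblasts, SV40-immortalized. Medium: DMEM plus 5-aza-dC sensitizer. Doses: single point. Timing: 3 d treatment, 15 min room-temperature fixation. Control set: ellipticine 6 µM.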
E-sel inducer: E-selectin induction on HUVECs | P16581 | HUVEC E-selectin immunofluorescence imaging; normalized: neutral wells 0, TNF-alpha wells 100 | activation, % at 7.58 µM | hit rate 0.37% among 260,000 | AID 686992;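 active means mean E-selectin-positive cell signal at least 10% of the positive control, reached in at least 60% of replicates, without over 20% cell loss; inconclusive means no rule given, readout overlaps actives, possibly toxicity-flagged; inactive means the rest, including those meeting only one limit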
Target sequence (P16581 whole entry, looked up): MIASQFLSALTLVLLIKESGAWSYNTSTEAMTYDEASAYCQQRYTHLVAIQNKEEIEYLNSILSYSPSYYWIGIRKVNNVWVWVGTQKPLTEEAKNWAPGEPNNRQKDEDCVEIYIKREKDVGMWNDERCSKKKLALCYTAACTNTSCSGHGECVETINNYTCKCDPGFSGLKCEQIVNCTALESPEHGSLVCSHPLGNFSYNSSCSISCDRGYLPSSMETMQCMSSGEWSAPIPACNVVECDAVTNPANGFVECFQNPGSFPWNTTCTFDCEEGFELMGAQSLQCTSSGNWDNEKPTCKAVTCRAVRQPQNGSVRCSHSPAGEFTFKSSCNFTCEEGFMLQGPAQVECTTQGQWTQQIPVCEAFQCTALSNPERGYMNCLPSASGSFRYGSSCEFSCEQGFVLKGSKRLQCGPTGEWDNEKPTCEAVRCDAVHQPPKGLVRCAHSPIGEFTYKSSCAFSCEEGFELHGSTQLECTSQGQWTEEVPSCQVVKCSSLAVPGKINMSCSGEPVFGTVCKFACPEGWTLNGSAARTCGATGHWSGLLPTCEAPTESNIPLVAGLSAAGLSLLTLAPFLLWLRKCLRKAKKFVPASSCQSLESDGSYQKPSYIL
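Material: HUVEC primary endothelial cells; Amount: 3,000 cells per well; Dosing: single concentration; Medium: EGM-2 growth medium on 0.1% gelatin-coated wells; Read-out basis: percent E-selectin-positive cells; Signal: immunofluorescence imaging; Control set: TNF-alpha, DMSO.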
S100A4 MyoIIA: blocks human S100A4 binding to myosin IIA peptide. hit rate 0.14% among 360,000. inhibition, % at 10.7 µM. S100A4/TAMRA-MyoIIA peptide fluorescence polarization;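 active means mean inhibition of at least 70% across replicates, with every replicate also reaching that level; inconclusive means mean inhibition reaches 70% but some replicates fall short; inactive means mean inhibition below 70%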
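incubation = readout 5 min after mixing, signal stable up to 60 min | system = S100A4 monomer protein | buffer or medium = HEPES pH 7.2 with CaCl2, KCl, NaCl, DTT, Triton | benchmarks = neutral control DMSO, positive control TFP | also added = fluorescent myosin IIA peptide, 5 nM | compound dosing = one concentration per compound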
An asterisk follows results filed as active; ! = not active in a repeat. A selection: hits, their analogues and other compounds. The true share with any hit is near 2%.

Screening CC(/C=C/c1ccccc1)=N\Nc1nc(C)cc(C)n1 returned XiGFP reactiv 1.
For C[C@H]1CCCCO[C@H](CN(C)Cc2ccc(C(F)(F)F)cc2)[C@@H](C)CN([C@@H](C)CO)C(=O)c2cc(NC(=O)Nc3cccc4ccccc34)ccc2O1 the results were DENV2 CPE rescue -18, XiGFP reactiv 0 and E-sel inducer 0.
Screening O=C(NCC[C@H]1CC[C@@H](NS(=O)(=O)c2cccc(F)c2)[C@@H](CO)O1)C1CCC1 returned DENV2 CPE rescue -6, XiGFP reactiv 0, E-sel inducer -1 and S100A4 MyoIIA -13.
For CS(=O)(=O)N1[C@@H]2c3ccc(C4=CCCCC4)c(=O)n3C[C@H]1[C@H](CO)[C@H]2C(=O)N1CCCCC1 the results were DENV2 CPE rescue 2, XiGFP reactiv 0, E-sel inducer 0 and S100A4 MyoIIA 10.
`O=C(c1cc(O)c(O)c([N+](=O)[O-])c1)c1ccccc1F` gave DENV2 CPE rescue 5, XiGFP reactiv 0, E-sel inducer 0 and S100A4 MyoIIA -6.
For COc1ccc(NC(=O)N2[C@@H]3CNC[C@H]2C3c2ccc(-c3ccc(OC)cc3)cc2)cc1 (stereo partly drawn) the results were DENV2 CPE rescue -2, XiGFP reactiv 0, E-sel inducer 0 and S100A4 MyoIIA -5.
Cc1ccc(S(=O)(=O)N(C)C[C@H]2Oc3ccc(NC(=O)Nc4ccccc4)cc3C(=O)N([C@@H](C)CO)C[C@H]2C)cc1 was read as DENV2 CPE rescue -3, XiGFP reactiv 0, E-sel inducer 0 and S100A4 MyoIIA 102*.
COc1cccc(CNC(=O)[C@H]2[C@H](CO)[C@H]3Cn4c(ccc(-c5ccncc5)c4=O)[C@H]3N2C)c1 was read as DENV2 CPE rescue 138*, XiGFP reactiv 0, E-sel inducer 0 and S100A4 MyoIIA -2.
Cc1ccc(S(=O)(=O)Nc2ccc3c(c2)C(=O)N([C@H](C)CO)C[C@H](C)[C@@H](CN(C)S(=O)(=O)c2ccccc2)O3)cc1 was read as DENV2 CPE rescue 39*, XiGFP reactiv -1, E-sel inducer 1 and S100A4 MyoIIA 2.
For C[C@H](CO)N1C[C@H](C)[C@@H](CN(C)C(=O)CN(C)C)Oc2cc(C#Cc3ccccc3)ccc2S1(=O)=O the results were DENV2 CPE rescue 12, XiGFP reactiv -1, E-sel inducer 1 and S100A4 MyoIIA -2.
Screening CSc1ccc(S(=O)(=O)NC2CC3CCC2C3)cc1 (stereo not drawn) returned DENV2 CPE rescue 37*, XiGFP reactiv 0 and S100A4 MyoIIA -5.
For Cc1noc(C)c1S(=O)(=O)N(C)C[C@H]1Oc2ccc(N(C)C)cc2CC(=O)N([C@H](C)CO)C[C@H]1C the results were DENV2 CPE rescue -12, XiGFP reactiv -1, E-sel inducer 0 and S100A4 MyoIIA 129*.
Screening CO[C@@H]1CC[C@H]2CCN(C)C(=O)C[C@H](c3ccccc3)CN(C)C(=O)c3cc(C#N)ccc3OC[C@@H]1O2 returned DENV2 CPE rescue 52*, XiGFP reactiv 0, E-sel inducer 0 and S100A4 MyoIIA -8.
Screening O=C(COC(=O)CCSc1ccc(Cl)cc1)NCc1ccc(Cl)cc1 returned DENV2 CPE rescue -3, XiGFP reactiv 0 and S100A4 MyoIIA -4.
`C[C@@H]1CCCCO[C@H](CN(C)C(=O)Nc2ccc(C(F)(F)F)cc2)[C@@H](C)CN([C@H](C)CO)C(=O)c2cc(NC(=O)c3ccncc3)ccc2O1` gave DENV2 CPE rescue 21*!, XiGFP reactiv 0, E-sel inducer 0 and S100A4 MyoIIA -8.
Screening Cc1ccc(S(=O)(=O)N(C)C[C@@H]2Oc3ccc(NC(=O)CCCN(C)C)cc3C(=O)N([C@H](C)CO)C[C@@H]2C)cc1 returned DENV2 CPE rescue 3, XiGFP reactiv 0, E-sel inducer -10 and S100A4 MyoIIA 16.
CC12CCC(=O)N1C(C(=O)Nc1ccc(S(=O)(=O)N3CCCCC3)cc1)CS2 (stereo not drawn) was read as DENV2 CPE rescue 32*, XiGFP reactiv 0, E-sel inducer 1 and S100A4 MyoIIA 4.
`C=CCSc1nc(C)c(Cc2cccc3ccccc23)c(=O)[nH]1` gave DENV2 CPE rescue -10, XiGFP reactiv 0 and S100A4 MyoIIA 0.
Screening C[C@H]1CN([C@@H](C)CO)C(=O)c2cccc(NC(=O)NC3CCCCC3)c2O[C@@H]1CN(C)S(=O)(=O)c1ccc(Cl)cc1 returned DENV2 CPE rescue 27*, XiGFP reactiv 0, E-sel inducer 0 and S100A4 MyoIIA 2.
Screening COc1ccc(NC(=O)Nc2ccc3c(c2)C(=O)N([C@H](C)CO)C[C@H](C)[C@H](CN(C)C(=O)Nc2ccc(OC)cc2)OCCCC[C@H](C)O3)cc1 returned DENV2 CPE rescue 9, XiGFP reactiv 0, E-sel inducer 0 and S100A4 MyoIIA -4.
